# The list is not random: actives were taken first. Their share in the collection is about 2.8%.
# T cell modulator: modulates CD8 T cell binding to vesicles; response (vesicle binding), % at 7 µM; 330,000 tested, 0.068% active; 2C CD8+ T cell-vesicle binding, flow cytometry; stronger effect = lower value;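 active = response, share of CD8 T cells binding vesicles, and their 90th percentile fluorescence all below set limits, cut at about 80% in these data, passing the limit was not always enough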;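 also: values below 100% mean blocked vesicle binding to the CD8+ T cells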
#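 Assay system: 2C TCR transgenic mouse naive CD8+ T cells, MACS-purified | Read-out: CD8+ gate FL2 mean fluorescence as % of same-row positive control | Signal: High-throughput flow cytometry with anti-B7-1 and anti-CD8 staining | Timing: Binding step 1.5 h, 37 °C, antibody labelling 20 min, ice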
# Rtt109 HAT inh: C. albicans Rtt109 histone acetyltransferase inhibition; purified Rtt109/Vps75, ThioGlo CoA-SH fluorescence, 4 h; AID 540336; 330,000 tested, 0.16% active; Q5AAJ8; inhibition, % at 34.9 µM;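 active = inhibition of at least 50% in every replicate; inconclusive = best replicate reaches 50% inhibition but some replicates fall short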
# NR3A LBD binder: modulators (binders) of human NR3A ligand-binding domain | NR3A LBD differential scanning fluorimetry, Tm shift; 0% = protein alone, 100% = glycine-bound protein | Tm shift relative to glycine control, % at 25 µM | 340,000 tested, 2.5% active | AID 1259313;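 active = melting temperature shift of at least 10% of the positive control shift, at one fixed dose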
# JMJD2C inh: inhibitors of human GASC-1 (JMJD2C) demethylase; Q9H3R0; GST-JMJD2C(1-420) H3K9me3 demethylation, DELFIA europium; inhibition, % at 2.35 µM; 330,000 tested, 0.069% active; AID 2099;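 active = more than half of a compound's replicate wells show inhibition beyond 50%, single wells judged on their own value; inconclusive = some, but no more than half, of replicates pass 50% inhibition; inactive = no replicate passes 50% inhibition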;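 also: signal counts dimethyl H3K9 product captured on neutravidin plate; 0% = median of DMSO wells and 100% = 0.3 times that DMSO median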
# Target sequence (Q9H3R0 1-420 limits assumed): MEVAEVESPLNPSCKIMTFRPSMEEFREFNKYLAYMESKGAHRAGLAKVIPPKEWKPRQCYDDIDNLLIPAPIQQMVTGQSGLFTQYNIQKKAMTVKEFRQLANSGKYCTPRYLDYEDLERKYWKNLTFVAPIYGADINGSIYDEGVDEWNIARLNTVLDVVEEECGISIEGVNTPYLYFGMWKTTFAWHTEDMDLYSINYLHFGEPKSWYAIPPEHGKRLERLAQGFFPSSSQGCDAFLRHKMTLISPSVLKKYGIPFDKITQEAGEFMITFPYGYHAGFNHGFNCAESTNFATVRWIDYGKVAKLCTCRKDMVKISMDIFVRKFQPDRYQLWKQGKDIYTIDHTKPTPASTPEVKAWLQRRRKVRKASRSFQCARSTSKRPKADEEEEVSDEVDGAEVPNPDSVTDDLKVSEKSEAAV
# The depositor's hits bear a star; i = inactive; ? = inconclusive; . = no result shown.
SMILES,T cell modulator,Rtt109 HAT inh,NR3A LBD binder,JMJD2C inh
O=C(CSc1ccc2ccccc2c1Br)Nc1cccc(S(=O)(=O)NC2=NCCCCC2)c1,521,-8,12*,-5
Cc1ccc(C(=O)N/N=C/c2c[nH]c3ccccc23)o1,850,-4,0,8
COc1ccc(OC)c(C(c2c(O)nc(SC)[nH]c2=O)c2c(O)nc(SC)[nH]c2=O)c1,237,-8,2,0
COc1ccc(S(=O)(=O)N(C)C[C@H]2Oc3c(NC(=O)Nc4ccc(C(F)(F)F)cc4)cccc3C(=O)N([C@H](C)CO)C[C@@H]2C)cc1,447,4,11*,-20
O=c1oc(CCCO)cc2ccccc12,365,-5,-2,7
O=C(N/N=C/c1cccs1)c1cc(-c2ccc(Cl)s2)[nH]n1,218,12,33*,4
COc1cc(-c2nc(-c3ccc(NC(=O)c4ccc(Br)o4)cc3)no2)cc(OC)c1OC,382,.,21*,-21
COc1ccc(CCNCC(=O)Nc2ccc(C(=O)N3CCCCC3)cc2)cc1,0,6,20*,5
Cc1cccc(C)c1-c1ccc(CN2C(CC(C)C)C(=O)N(Cc3cn(CC4CCCCC4)nn3)CCS2(=O)=O)cc1 (stereo not given),.,2,-2,.
COc1ccc(OC)c(/C=N/NC(=O)c2[nH]ncc2Br)c1,86,.,21*,45
Cc1ccccc1OCC(=O)N/N=C/c1ccccn1,320,-5,1,-6
CCCCN(C(=O)c1ccc(-c2ccc(Cl)cc2)o1)c1c(N)n(CCC)c(=O)[nH]c1=O,396,7,-1,-16
Cc1ccc(Nc2nc(N)nc(CSc3nc4ccccc4s3)n2)cc1,222,-5,17*,9
COc1cccc(C2=NOC(C(=O)Nc3c(C)n(C)n(-c4ccccc4)c3=O)C2)c1 (stereo not given),162,-6,-2,0
NS(=O)(=O)c1ccc(NC(=O)COC(=O)c2cn(-c3ccccc3)nc2-c2ccc(F)cc2)cc1,240,4,16*,0
N/C(=N/OC(=O)c1ccccc1Cl)c1ncc([N+](=O)[O-])s1,581,1,2,-1
FC(F)(F)c1cccc(NC(=S)NC(c2ccccc2)c2ccccc2)c1,449,-2,30*,-2
CCOc1cccc(C(=O)Nc2ccc(NC(=O)c3cc4ccccc4o3)c(OC)c2)c1,215,5,2,-11
COc1ccc(NC(=O)/C=C/C(=O)O)c([N+](=O)[O-])c1,690,-6,2,-17
CCOC(=O)C1=C(c2ccccc2)NC(=S)NC1c1cccc([N+](=O)[O-])c1 (stereo not given),180,-2,14*,-7
Cc1ccccc1C(=O)Nc1ccc(-c2nc3ccc(C(=O)c4ccccc4)cc3[nH]2)cc1,868,-8,17*,-7
Cc1ccc(Cl)cc1NC(=O)c1ccccc1OCC(=O)Nc1ccc(Cl)cc1,211,2,30*,-10
CN1C[C@@H]2[C@@H]3C(=O)N(Cc4ccccc4)C(=O)[C@@H]3[C@](Cc3ccccc3)(C1=O)N2C(=O)c1ccc(C(F)(F)F)cc1,.,9,-1,.
Cc1ccc(-c2cc(-c3ccccc3Cl)[nH]n2)c(O)c1,520,10,12*,-7
Cc1ccc(-c2[nH]nc(N)c2N=Nc2cccc(Cl)c2C)cc1,.,2,28*,.
SMILES,T cell modulator,Rtt109 HAT inh,NR3A LBD binder,JMJD2C inh
COc1ccc(N2C(=NC(=O)c3ccccc3)SC3CS(=O)(=O)CC32)cc1 (stereo not given),244,10,-1,-3
COc1ccc(NC(=O)N(Cc2ccc3c(c2)OCO3)C2CC(=O)N(c3ccc(OC)cc3)C2=O)cc1 (stereo not given),894,-3,0,11
O/C(=C\c1nc2ccccc2nc1/C=C(\O)c1ccccc1)c1ccccc1,191,-3,22*,-6
O=C(Cc1ccc(Br)cc1)Nc1ccccc1Sc1ccccc1,406,3,19*,62
ClCCn1cnc2c(SCc3ccccc3)ncnc21,.,7,2,.
Cc1nn(-c2ccccc2)c(C)c1-c1ccccc1O,139,5,1,5
COc1ccc(N2CCN(CCOc3ccc4c(C)cc(=O)oc4c3)CC2)cc1,186,-7,4,3
O=C(CNS(=O)(=O)c1cccc(Cl)c1)Nc1ccc(-c2nc3ccccc3s2)cc1,279,-2,23*,-9
CC(C)CNC(=O)C(=O)NCC1CCCN1S(=O)(=O)c1cccs1 (stereo not given),236,-1,2,0
Oc1ccc(C[C@@H]2CNCCN2CCc2cc(C(F)(F)F)cc(C(F)(F)F)c2)cc1,421,12,0,-5
CCOC(=O)c1ccc(N2CCOCC2)c(NC(=O)c2nccnc2C(=O)O)c1,399,-1,-3,3
O=C(Nc1ccccc1)c1cc2ccccc2o1,356,2,-14,-4
CCCc1nc(SCC(=O)N2CCc3ccccc3C2)c2ccccc2n1,330,-3,13*,-4

# Screening results from PubChem.
